Sampled rows, rich in hits. Any-hit rate of the full collection: about 11%.
D1 mod: allosteric modulators of human D1 dopamine receptor; P21728; HEK293 D1, CRE-luciferase, dopamine EC30 potentiation; actives deviate in either direction; B-score at 10 µM; 58,000 tested, 5.9% active; AID 641;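 active means luminescence count or its row- and column-corrected plate score outside the 99.7% band of the plate's sample wells, on either side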
S1P1 ag-PAM: activates or potentiates agonism at human S1P1 receptor; P21453; S1P1 CRE-bla cells, forskolin, beta-lactamase FRET, potentiator mode; S1P1 agonist co-added at EC20, 2 nM; 100% = saturating reference agonist, 0% = basal; activation, % at 9.5 µM; 56,000 tested, 0.57% active;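 active means activation above a cutoff set at the mean activation of all tested compounds plus 3 SD, cut at about 54% in these data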;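 further: forskolin at 4 µM as EC80 and the EC20 agonist is SEW2871; 100% = SEW2871 at its EC100 plus forskolin at EC80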
S1P3 ag: activates the human S1P3 receptor; 60,000 tested, 0.1% active; Q99500; AID 373; S1P3 NFAT-BLA reporter cells, agonism, FRET ratio; relative to 1 µM S1P, basal subtracted; activation, % at 4.5 µM;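 active means activation above the screen-wide mean plus 3 SD, cut at about 4.5% in these data, passing the limit was not always enough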
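Measure – % activation relative to 1 µM S1P (100%), per plate · System – stable CHO line with human S1P3, Gα16, NFAT-BLA reporter · Timing – cells plated overnight, compound 4 h 37 °C, substrate 2 h RT · Technique – fluorescent BLA substrate, ex 405 nm, em 460/535 nm ratio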
M1 agonist: activates the M1 muscarinic receptor; CHO-M1 cells, Fluo-4 calcium fluorescence, agonist mode; active compounds read high; B-score at 10 µM; 64,000 tested, 3% active; AID 626;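 active means fluorescence rise, raw or as B-score row- and column-corrected plate score, outside the 99.7% band of its plate's samples, either direction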
M1 antag: M1 muscarinic receptor (rat) antagonism; CHO-M1 cells, Fluo-4 calcium, ACh EC80 antagonist mode; active compounds read low; B-score at 10 µM; 64,000 tested, 3.4% active; AID 628;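 active means calcium fluorescence response, raw or row-and-column corrected B-score, differing from the plate sample mean either way at a set confidence level, mostly lower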
Target sequence (P08482 whole entry, looked up): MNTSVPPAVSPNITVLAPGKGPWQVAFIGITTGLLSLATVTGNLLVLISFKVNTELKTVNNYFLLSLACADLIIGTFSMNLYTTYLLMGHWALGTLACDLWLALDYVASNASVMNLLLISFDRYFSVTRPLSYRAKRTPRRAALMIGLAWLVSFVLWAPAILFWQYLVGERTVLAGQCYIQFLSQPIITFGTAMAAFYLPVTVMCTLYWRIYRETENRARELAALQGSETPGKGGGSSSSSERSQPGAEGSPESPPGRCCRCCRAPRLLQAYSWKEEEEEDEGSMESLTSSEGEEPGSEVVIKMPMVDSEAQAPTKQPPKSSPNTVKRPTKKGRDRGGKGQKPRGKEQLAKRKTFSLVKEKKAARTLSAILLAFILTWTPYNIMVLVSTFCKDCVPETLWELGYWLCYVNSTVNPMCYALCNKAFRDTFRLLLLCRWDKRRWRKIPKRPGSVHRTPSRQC
M1 ag confirm: rat M1 muscarinic agonism, confirmation; shares compounds with M1 agonist; AID 1488; 1,700 tested, 19% active; fluorescence change (max-min) at 10 µM; CHO-M1 cells, Fluo-4 calcium fluorescence, agonist mode; actives lie on both sides;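 active means fluorescence change differs from the solvent-only DMSO control mean at a set confidence level in both duplicate runs; inconclusive means differs from solvent-only control mean in just one of two runs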;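 further: an EC20 dose of acetylcholine follows compound addition during the same imaging run; raw fluorescence intensity difference in instrument units with no normalization to controls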
M4 ag counter: counter-screen for M1 agonists: activity at rat M4 receptor; shares compounds with M1 agonist; 1,700 tested, 9% active; CHO M4/Gqi5 cells, Fluo-4 calcium fluorescence, agonist mode; actives lie on both sides; fluorescence change (max-min) at 10 µM; AID 1741;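 active means fluorescence change differing from the plate's solvent-only control wells at 99.7% confidence in both duplicates, whether higher or lower; inconclusive means differs from solvent controls in only one of two duplicates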
Active calls of the source: *; ? = inconclusive; · = not tested or not shown.

SMILES	D1 mod	S1P1 ag-PAM	S1P3 ag	M1 agonist	M1 antag	M1 ag confirm	M4 ag counter
CCOC(=O)c1ccc(NC(=O)c2cccc(S(=O)(=O)N3CCOCC3)c2)cc1	0.053	22	-1	10*	-2.9*	-9.2	?
COc1cccc(NC(=O)c2cn(C)c(=O)c3cc(OC)c(OC)cc23)c1	0.16	-52	1	0.66	-0.0021	·	·
Cc1ccc(C)c(CSc2nnc(-c3ccccn3)n2N)c1	0.5	-11	0	0.36	-0.0096	·	·
O=C(NCc1ccco1)C(Cc1ccccc1)N1C(=O)C2C3C=CC(C3)C2C1=O (centres undefined)	-1.2	11	-1	4.5*	-0.89	?	-45
COC(=O)c1ccccc1NC(=O)C1CCCN(S(=O)(=O)c2ccccc2)C1 (centres undefined)	-0.13	·	0	0.99	-0.092	·	·
Cc1ccc(S(=O)(=O)n2nc(-c3ccc(Cl)cc3)nc2NCc2ccco2)cc1	0.034	·	-1	26*	-0.38	-9.4	-30
CCNC(=O)CSc1nc2cc(OC)c(OC)cc2c(=O)n1CCC1=CCCCC1	-0.14	1	0	0.29	0.26	·	·
N#CC(C(=O)NCCc1ccccc1)c1nc2ccccc2nc1N1CCCCC1 (centres undefined)	-0.75	-4	-1	17*	-0.23	63*	121
C#CC1(O)CC(C)NCC1(C)CCC#N (centres undefined)	0.13	-3	-1	-0.47	0.13	·	·
COc1ccc2nc(N3CCC(O)CC3)c(C#N)cc2c1	1.3	-6	-1	55*	-0.29	198*	166*
CCN=C1SC(C(=O)Nc2cccc(OCC)c2)CC(=O)N1CC (centres undefined)	0.84	12	-2	7.6*	-0.41	-18	-15
O=C(CNS(=O)(=O)c1cccc2nsnc12)NCc1ccc(Cl)cc1	-0.62	·	·	-1.6	0.53	·	·
CCOC(=O)c1ccccc1NC1CC(=O)N(c2ccccc2C)C1=O (centres undefined)	0.69	15	0	1.2	1.8	·	·
CCOc1ccccc1N1CCN(Cc2cccc(OC)c2OC)CC1	-0.89	-9	-2	-0.024	-0.22	·	·
CCN(CC)c1ccc(NC(=O)C2CCCN(S(=O)(=O)c3cccnc3)C2)c(C)c1 (centres undefined)	-0.4	14	-1	-1.3	0.016	·	·
Cc1cc(-n2c(C)cc(C(=O)CSc3ncnc4ccccc34)c2C)no1	-3.2*	·	·	7*	-1.4	-5.4	?
CC(C)Oc1cccc(-c2cc(C(=O)N3CCN(S(C)(=O)=O)CC3)c3ccccc3n2)c1	0.69	2	-1	3.6*	0.09	?	-50
COc1ccc(-c2noc(CCC(=O)NCCN3CCN(c4ccccc4F)CC3)n2)cc1	-2.8*	·	·	5*	-1.6	-14	-62
CCOc1cc(C2C(C#N)=C(N)OC(C)=C2C(C)=O)cc(Br)c1O (centres undefined)	0.32	-11	0	23*	-0.027	180*	170*
N#Cc1sc2nc(-c3ccccc3)cc(-c3ccco3)c2c1N	2.3	51	-2	15*	0.78	24	-11
COc1ccccc1N1CCN(C(=O)c2ccc(CS(=O)(=O)c3ccccc3OC)o2)CC1	-0.39	-2	0	4.5*	-0.71	-13	?
O=C1c2ccccc2C(=O)N1CCc1nc2ccccc2c(=O)n1Cc1ccco1	-0.47	-24	0	9.4*	-1.4	-14	-14
O=S(=O)(NCc1ccncc1)c1ccc(Br)s1	-1	110*	-1	3.7*	-1.8	6.2	-23
CCCCNC(=O)OCCNC(=O)NC	0.26	-2	0	-0.51	-0.19	·	·
CCN(CC)C(=O)CSc1nnc(-c2cccnc2)n1CCc1ccccc1	-0.65	-2	-1	8.3*	-0.049	-24	-51
SMILES	D1 mod	S1P1 ag-PAM	S1P3 ag	M1 agonist	M1 antag	M1 ag confirm	M4 ag counter
CCOC(=O)c1c(NC(=O)c2ccco2)sc2c1CCCC2	1.4	-23	0	·	·	·	·
CCC1CCCCN1S(=O)(=O)c1ccc(S(=O)(=O)N(Cc2cccs2)C2CC2)cc1 (centres undefined)	0.032	26	0	9.7*	-1.9*	-31*	-72*
COCc1nnc(NC(=O)c2sc3ccccc3c2Cl)s1	-1.5	-5	0	-0.46	0.53	·	·
O=C(Nc1ccc(O)cc1)c1cc2n(n1)C(C(F)(F)F)CC(c1ccco1)N2 (centres undefined)	-0.023	100*	0	-2.3*	0.38	-10	-52
O=C(CSCC(=O)N1CCCCC1)Nc1nc(-c2cccs2)cs1	-2	60	0	5.7*	-1.8	8.5	-11
CCCN1Cc2cccc(C(=O)N3CCN(c4cc(Cl)ccc4C)CC3)c2C1=O	1.1	-3	0	2.3*	-0.016	?	-40
Cc1ccc2nc(NC3=NCN(Cc4cccnc4)CN3)nc(C)c2c1	·	1	-1	0.25	0.63	·	·
CCOC(=O)CSc1nnc(N)s1	-0.84	-18	0	1.2	0.61	·	·
O=C(CCCCCn1c(=O)[nH]c2ccccc2c1=O)N1CCN(Cc2ccc3c(c2)OCO3)CC1	0.29	-1	-1	3.7*	-1.3	-13	-35
CN(C(=O)c1cnc(N2CCN(c3ncccn3)CC2)c2ccccc12)c1ccc(Cl)cc1	-0.63	-1	-1	5.3*	-0.76	-16	?
Cc1c(C(=O)N2CCc3ccccc3C2)sc2nc(-c3ccccc3)cn12	0.39	-12	0	2.4*	-0.5	-16	?
O=c1c2c([nH]c3ccc(Br)cc13)CCCC2	-1.8	22	-1	-0.92	0.037	·	·
CCOC(=O)c1cnc(SCc2nc(N)nc(Nc3ccc(C)cc3)n2)nc1N	2.3	-8	-1	-0.82	0.37	·	·
COC(=O)c1sc(NC(=O)Cc2cccs2)nc1C	0.84	28	-1	0.78	1.5	·	·
CC(=O)NCCc1ccc(S(=O)(=O)N2CCOCC2)cc1	0.27	-14	0	2.2*	0.75	-3	-36
CN1CCN(C(=O)CSc2nc(-c3cccs3)ccc2C#N)CC1	0.41	14	-6	0.69	0.28	·	·
CCOc1ccc(NC(=O)CN2CCN(CC(=O)Nc3ccc(F)cc3)CC2)cc1	0.0079	-34	0	-0.24	0.2	·	·
Cc1ccc(-c2nc3nc4ccccc4nc3n2Cc2ccco2)cc1	-3.3	48	1	-0.84	0.026	·	·
Cc1ccccc1Nc1cc2ccccc2c(=O)[nH]1	0.88	-35	0	17*	1.6	64*	44
